Assay results published in ChEMBL document CHEMBL3621103, “Chemical Synthesis and Biological Activities of 20S,24S/R-Dihydroxyvitamin D3 Epimers and Their 1α-Hydroxyl Derivatives” (J Med Chem, 2015).
The source made the active and inactive calls. The calls are words filed in the database; no cut-off is given here.

Experiments:
[1] = target: T1, 25-hydroxyvitamin D-1 alpha hydroxylase, mitochondrial (Mus musculus) (UniProt O35084); test: Substrate activity at mouse CYP27B1 assessed as 1alpha-hydroxylation by measuring ratio of Kcat to Km after 2 mins by reverse-phase HPLC analysis
T1 sequence (whole entry): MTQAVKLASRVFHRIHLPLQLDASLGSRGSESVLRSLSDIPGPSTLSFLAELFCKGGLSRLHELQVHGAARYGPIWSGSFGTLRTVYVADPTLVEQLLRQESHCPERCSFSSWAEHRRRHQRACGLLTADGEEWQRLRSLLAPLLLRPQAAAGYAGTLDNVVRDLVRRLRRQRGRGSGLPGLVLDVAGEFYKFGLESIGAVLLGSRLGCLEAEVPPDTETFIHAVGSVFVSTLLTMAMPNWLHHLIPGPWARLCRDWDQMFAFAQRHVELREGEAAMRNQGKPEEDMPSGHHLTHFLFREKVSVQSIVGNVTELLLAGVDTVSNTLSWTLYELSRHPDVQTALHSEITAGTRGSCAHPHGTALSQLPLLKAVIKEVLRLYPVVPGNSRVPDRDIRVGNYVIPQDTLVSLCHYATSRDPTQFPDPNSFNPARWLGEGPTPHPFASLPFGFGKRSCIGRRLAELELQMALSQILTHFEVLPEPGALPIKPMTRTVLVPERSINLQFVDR
In short: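 Substrates incorporated into dioleoylphosphatidylcholine/cardiolipin vesicles over a range of concentrations and incubated 2 min. Products extracted with dichloromethane and quantified by reverse-phase C18 HPLC. Km and kcat from a Michaelis–Menten fit (±SE of fit); kcat/Km expressed per mmol/mol phospholipid.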

[2] = target: T2, Vitamin D3 receptor (Homo sapiens) (UniProt P11473); test: Transactivation of VDR in human HaCaT cells up to 1000 nM after 24 hrs by luciferase reporter gene assay; assay type: cell-based
T2 sequence (whole entry): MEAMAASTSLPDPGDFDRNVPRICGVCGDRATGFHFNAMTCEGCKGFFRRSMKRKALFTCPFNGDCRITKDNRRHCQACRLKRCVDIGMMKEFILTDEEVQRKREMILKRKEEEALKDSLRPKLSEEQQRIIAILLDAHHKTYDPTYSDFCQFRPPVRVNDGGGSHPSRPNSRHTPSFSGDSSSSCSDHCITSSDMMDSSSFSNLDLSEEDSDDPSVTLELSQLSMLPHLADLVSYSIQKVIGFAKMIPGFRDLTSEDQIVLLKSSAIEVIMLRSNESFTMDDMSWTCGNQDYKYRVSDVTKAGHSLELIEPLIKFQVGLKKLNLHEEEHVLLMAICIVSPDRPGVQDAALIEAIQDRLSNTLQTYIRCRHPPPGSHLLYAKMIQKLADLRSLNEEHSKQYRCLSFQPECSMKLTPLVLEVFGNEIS
In short: (§1)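 Cells were lentivirally transduced with a VDRE-luciferase reporter and selected 1 week with puromycin (1 µg/mL). Seeded at 1000 cells/well in FBS-free medium for 24 h, then treated 24 h with secosteroids in DMSO (0.1% final; 0.1% DMSO as vehicle control). Luciferase read by ONE-Glo. Triplicate per concentration; EC50 reported.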

[3] = Antiinflammatory activity in DBA/1 mouse splenocytes assessed as IFNgamma production at 100 nM after 2 hrs by ELISA (reference value: 731 +/- 15 pg/ml); assay type: functional, Splenocyte
[4] = Upregulation of LAIR-1 expression in DBA/1 mouse splenocytes at 10^-7 M after overnight incubation by flow cytometric analysis (reference value: 973 +/- 95); assay type: functional, cell-based; conditions: Splenocyte
In short: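 Splenocytes isolated from DBA/1 mice were cultured overnight with secosteroid at 10−7 M or vehicle control. Cells were stained with fluorochrome-labelled anti-CD4 and anti-LAIR-1 antibodies and analysed by multiparameter flow cytometry, gating on CD4 cells. At least 10 000 cells were counted per sample. Read-out is LAIR-1 mean fluorescence, given as the mean of two separate analyses ± SD.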

[5] = target: T2, Vitamin D3 receptor (Homo sapiens); test: Transactivation of VDR in human Caco2 cells up to 1000 nM after 24 hrs by luciferase reporter gene assay; assay type: cell-based; conditions: Caco-2; in short: as §1
Vitamin D3 receptor [6] = target: T3, Vitamin D3 receptor (Homo sapiens, UniProt P11473); test: Transactivation of VDR in human HaCaT cells after 24 hrs by luciferase reporter gene assay; assay type: cell-based
T3 sequence (P11473 whole entry): T2 sequence (whole entry)

Vitamin D3 receptor [7] = target: T3, Vitamin D3 receptor; test: Transactivation of VDR in human Caco2 cells after 24 hrs by luciferase reporter gene assay; assay type: cell-based, Caco-2

| Structure (SMILES) | Ratio [1] | Activity [2] | Activity [3] | Flu intensity [4] | Activity [5] | EC50 (Vitamin D3 receptor [6]) | EC50 (Vitamin D3 receptor [7]) |
| --- | --- | --- | --- | --- | --- | --- | --- |
| C=C1CC[C@H](O)C/C1=C/C=C1\CCC[C@@]2(C)[C@H]1CC[C@@H]2[C@@](C)(O)CC[C@H](O)C(C)C | 0.71 min⁻¹ | inactive | 923 pg/mL | 1540 | inactive | – | – |
| C=C1/C(=C\C=C2/CCC[C@@]3(C)[C@H]2CC[C@@H]3[C@@](C)(O)CC[C@@H](O)C(C)C)C[C@@H](O)C[C@@H]1O | – | – | 291 pg/mL | 2100 | – | 64.9 nM | 66.9 nM |
| C=C1CC[C@H](O)C/C1=C/C=C1\CCC[C@@]2(C)[C@H]1CC[C@@H]2[C@@](C)(O)CC[C@@H](O)C(C)C | 3.9 min⁻¹ | inactive | 465 pg/mL | 1910 | inactive | – | – |
| C=C1/C(=C\C=C2/CCC[C@]3(C)[C@@H]([C@H](C)CCCC(C)(C)O)CC[C@@H]23)C[C@@H](O)C[C@@H]1O | – | – | – | 1640 | – | – | – |
| C=C1/C(=C\C=C2/CCC[C@]3(C)[C@@H]([C@H](C)OCCC(C)(C)O)CC[C@@H]23)C[C@@H](O)C[C@@H]1O [MAXACALCITOL] | – | – | 356 pg/mL | 1510 | – | 37.9 nM | 40.8 nM |
| C=C1/C(=C\C=C2/CCC[C@@]3(C)[C@H]2CC[C@@H]3[C@@](C)(O)CC[C@H](O)C(C)C)C[C@@H](O)C[C@@H]1O | – | – | 589 pg/mL | 1820 | – | 271 nM | 208 nM |
